FGF22 binding-1 – binders of recombinant human FGF22 by thermal shift | SYPRO orange fluorescence; percent of sucrose octasulfate shift, DMSO zero | activity (Tm shift, normalised), % at 9.99 µM | actives 1.5% (n = 340,000);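 active means mean Tm shift, scaled 0 neutral to 100 positive control, at about 1.3% or above, every replicate too, limit read from the data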
E-selectin induc – E-selectin induction on HUVECs; P16581; HUVEC E-selectin immunofluorescence imaging; normalized: neutral wells 0, TNF-alpha wells 100; activation, % at 7.58 µM; actives 0.37% (n = 260,000);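 active means mean E-selectin-positive cell signal at least 10% of the positive control, reached in at least 60% of replicates, without over 20% cell loss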
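material = human umbilical vein endothelial cells (HUVEC), E-selectin induction | quantity = 3,000 cells/well | medium = EGM-2 growth medium on 0.1% gelatin-coated wells | technique = immunofluorescence imaging | read-out basis = % PE-positive cells | control set = TNF-alpha positive control, DMSO neutral control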
S100A4 inh HTS – inhibitors of human S100A4 binding to myosin IIA peptide; P26447; S100A4/TAMRA-MyoIIA peptide fluorescence polarization; inhibition, % at 10.7 µM; actives 0.14% (n = 360,000); AID 652163;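 active means mean inhibition of at least 70% across replicates, with every replicate also reaching that level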
Target sequence (P26447 whole entry, looked up): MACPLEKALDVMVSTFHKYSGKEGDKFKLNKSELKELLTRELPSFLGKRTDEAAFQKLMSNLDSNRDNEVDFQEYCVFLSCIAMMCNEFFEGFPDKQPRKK
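Test system: S100A4 monomer protein. Medium: HEPES buffer with Ca2+, pH 7.2. Reagent: fluorescent myosin IIA peptide, 5 nM. Compound dosing: single-point compound testing. Timing: 5 min between mix addition and reading. Benchmarks: DMSO neutral and TFP positive wells.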
SIRT5 inh – inhibitors of human sirtuin-5 desuccinylase; Q9NXA8; Purified SirT5, succinyl-peptide AMC, trypsin-coupled fluorescence; inhibition, % at 15 µM; actives 1.1% (n = 330,000); AID 652115; in the data active means inhibition above about 15%
Target sequence (Q9NXA8 whole entry, looked up): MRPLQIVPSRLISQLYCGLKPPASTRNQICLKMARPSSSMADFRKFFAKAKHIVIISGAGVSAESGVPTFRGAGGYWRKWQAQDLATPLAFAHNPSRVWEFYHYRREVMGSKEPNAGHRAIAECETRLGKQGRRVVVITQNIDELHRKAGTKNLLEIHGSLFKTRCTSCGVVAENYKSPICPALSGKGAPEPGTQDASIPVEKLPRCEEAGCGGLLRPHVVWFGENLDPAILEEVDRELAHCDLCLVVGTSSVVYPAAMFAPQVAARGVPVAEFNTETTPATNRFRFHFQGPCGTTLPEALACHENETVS
miR122 inh – inhibitors of miR-122 in Huh7 cells | Huh7 miR-122 Renilla luciferase sensor, 48 h; neutral wells = 0, positive control = 100 | activation (reporter increase), % at 12.5 µM | actives 0.3% (n = 340,000) | AID 602342;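 active means mean replicate activation score at least 90 and every replicate individually at or above 90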;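 further: higher luciferase means less miR-122 activity so hits act as miR-122 inhibitors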
FGF22 binding-2 – binders of human FGF22 by thermal shift. thermal shift activity, °C (ΔTm) at 38 µM. actives 2% (n = 1,000). shares compounds with FGF22 binding-1. AID 720646. recombinant FGF22 thermal shift, SYPRO orange fluorescence;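 active means fitted rise in melting shift crosses a set limit at or below the top valid dose tested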
FGF22 TSA DP – FGF22 (human) binding by thermal shift | shares compounds with FGF22 binding-1 | AID 743017 | Thermal shift assay, SYPRO orange, melting temperature shift | 50 tested, under 10 active | Tm shift (activity), % at 38 µM;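 active means compounds whose fitted dose curve of melting temperature shift rises past a set threshold within the tested doses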
SYPRO no-protein – counter-screen for FGF22 binders: compound-only thermal shift, no protein | AC50, µM (top dose mostly 38 µM) | shares compounds with FGF22 binding-1 | compound-only SYPRO orange thermal shift counter-screen | actives 2% (n = 1,000);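 active means rising signal whose fitted curve reaches the 0.54 level within the top valid dose, showing a melting point, actives reach about 13 µM in these data; inactive means the rest, including activity in the opposite direction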; further: value is where the raw curve crosses a fixed level and not half-maximal
Each line names hits and unclear results; the compound was inactive in the other large screens (follow-up assays come after a bar, where shown). Hits are enriched below; roughly 2.5% of the tested compounds scored in any of these assays.

COCCNC(=O)CCc1nnc2ccc(N3CCC(C)CC3)nn12	FGF22 binding-1 1.6 | FGF22 binding-2 inactive | SYPRO no-protein inactive
COCC(=O)N1C[C@H](C)[C@@H](OC)CN(C)C(=O)c2ccc(NC(=O)NC(C)C)cc2OC[C@@H]1C	none (no result: miR122 inh)
COc1ccc(C(=O)Nc2cc(C)on2)cc1OC	none
O=C(O)c1cc(=O)n(Cc2ccccc2)c(=O)[nH]1	none (no result: E-selectin induc)
O=C(NCC(=O)N(CC1CCCO1)C(C(=O)NC1CCCCC1)c1cccnc1)c1cccs1 (centres undefined)	FGF22 binding-1 18.0 (no result: miR122 inh) | FGF22 binding-2 inactive | SYPRO no-protein inactive
O=C(c1cnccn1)N1CC(=O)N2[C@H](CO)[C@H](c3ccc(C#CCC4CCCC4)cc3)[C@@H]2C1	none (no result: FGF22 binding-1, miR122 inh)
CC(C)(C)c1ccc(C2CC2C(=O)N/N=C\c2ccc[nH]2)cc1 (centres undefined)	FGF22 binding-1 2.0 (no result: E-selectin induc, SIRT5 inh) | FGF22 binding-2 inactive | SYPRO no-protein inactive
O=C(c1ccccc1F)N1CC(=O)N2[C@@H](CO)[C@H](c3ccc(-c4ccc(F)cc4)cc3)[C@@H]2C1	FGF22 binding-1 1.8 (no result: miR122 inh) | FGF22 binding-2 inactive | SYPRO no-protein inactive
COC(=O)C[C@H]1CC[C@@H]2[C@@H](COc3ccc(NC(=O)Nc4ccc(C#N)cc4)cc3C(=O)N2C)O1	FGF22 binding-1 1.3 | FGF22 binding-2 inactive | FGF22 TSA DP inactive | SYPRO no-protein 2.4µM
COc1ccc(N(CC(=O)N2CCN(Cc3ccc4c(c3)OCO4)CC2)S(=O)(=O)c2ccc(F)cc2)cc1	none
O=C(N/N=C/c1c[nH]c2ccccc12)C1CC1c1ccccc1 (centres undefined)	FGF22 binding-1 1.5 (no result: E-selectin induc, miR122 inh) | FGF22 binding-2 inactive | SYPRO no-protein inactive
CCn1c(=O)[nH]c(=O)c2c(N)c(C(=O)c3cc(F)ccc3F)sc21	FGF22 binding-1 27.5 (no result: E-selectin induc) | FGF22 binding-2 inactive | SYPRO no-protein inactive
O=C(c1cccc(NC2=NC3CS(=O)(=O)CC3S2)c1)N1CCN(c2ncccn2)CC1 (centres undefined)	FGF22 binding-1 12.0 | FGF22 binding-2 inactive | SYPRO no-protein inactive
O=C(Nc1ccc(F)cc1)N[C@H]1CC[C@H](CCn2cc(-c3ccccc3F)nn2)O[C@H]1CO	none (no result: miR122 inh)
C/C=C/c1ccc([C@@H]2[C@H](C#N)N(C(=O)CN3CCOCC3)[C@H]2CO)cc1	FGF22 binding-1 2.3 (no result: miR122 inh) | FGF22 binding-2 inactive | SYPRO no-protein inactive
O=C(Cc1cccnc1)N[C@@H]1CC[C@@H](CCn2cc(-c3ccccc3F)nn2)O[C@@H]1CO	FGF22 binding-1 1.3 (no result: miR122 inh) | FGF22 binding-2 inactive | SYPRO no-protein inactive
NC(=O)c1ccsc1NC(=O)COC(=O)Cc1c[nH]c2ccccc12	FGF22 binding-1 1.8 | SYPRO no-protein inactive
COc1cc(C)ccc1NC(=O)Cc1csc(NC(=O)Nc2ccccc2OC)n1	FGF22 binding-1 1.6 | FGF22 binding-2 inactive | SYPRO no-protein inactive
C[C@H]1CN([C@@H](C)CO)C(=O)c2ccccc2-c2ccccc2CO[C@@H]1CN(C)Cc1ccc(F)cc1	none (no result: miR122 inh)
CCOc1cccc(C(=O)Nc2ccc3[nH]ncc3c2)c1	FGF22 binding-1 1.6 | FGF22 binding-2 inactive | FGF22 TSA DP inactive | SYPRO no-protein inactive
O=C(CNS(=O)(=O)c1ccccc1)OCC(=O)c1c[nH]c2ccccc12	FGF22 binding-1 2.1 | FGF22 binding-2 inactive | SYPRO no-protein inactive
COC(=O)C[C@@H]1CC[C@@H]2[C@@H](COc3ccc(NC(=O)c4ccc(F)c(F)c4)cc3C(=O)N2C)O1	FGF22 binding-1 2.3 | FGF22 binding-2 inactive | SYPRO no-protein inactive
COc1ccc2c3c(n(C)c2c1)[C@@H](CO)N(C(=O)CC1CC1)CC31CCN(C(=O)C2CCC2)CC1	none (no result: FGF22 binding-1, S100A4 inh HTS, SIRT5 inh, miR122 inh)

Bioassay records as filed in PubChem.
